Assay results published in ChEMBL document CHEMBL1944523, “Benzimidazolones: a new class of selective peroxisome proliferator-activated receptor γ (PPARγ) modulators” (J Med Chem, 2011).
Calls of active or inactive are those of the source. The rule behind the calls is not given here.

Experiments:
Rattus norvegicus [1] = assay: Dose normalized AUC in rat at 2 mg/kg, po by LC-MS/MS analysis; format: ADME, organism-based; design: dose 2 mg/kg, route oral; details: in vivo
Method in brief: (§1)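 Rat pharmacokinetics: 2 mpk oral in 5% methylcellulose, 0.5 mpk iv in ethanol/PEG400/water (1/4/5). Blood sampled at set intervals; plasma acidified with 0.5 M formate buffer pH 3.0, acetonitrile-precipitated, quantified by LC−MS−MS against spiked control-plasma calibration curves.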

[2] = target: T1, Peroxisome proliferator-activated receptor gamma (Homo sapiens, UniProt P37231); assay: Partial agonist activity at human PPARgamma LBD assessed as activation of PBP by HTRF assay; format: functional
T1 sequence (P37231 whole entry): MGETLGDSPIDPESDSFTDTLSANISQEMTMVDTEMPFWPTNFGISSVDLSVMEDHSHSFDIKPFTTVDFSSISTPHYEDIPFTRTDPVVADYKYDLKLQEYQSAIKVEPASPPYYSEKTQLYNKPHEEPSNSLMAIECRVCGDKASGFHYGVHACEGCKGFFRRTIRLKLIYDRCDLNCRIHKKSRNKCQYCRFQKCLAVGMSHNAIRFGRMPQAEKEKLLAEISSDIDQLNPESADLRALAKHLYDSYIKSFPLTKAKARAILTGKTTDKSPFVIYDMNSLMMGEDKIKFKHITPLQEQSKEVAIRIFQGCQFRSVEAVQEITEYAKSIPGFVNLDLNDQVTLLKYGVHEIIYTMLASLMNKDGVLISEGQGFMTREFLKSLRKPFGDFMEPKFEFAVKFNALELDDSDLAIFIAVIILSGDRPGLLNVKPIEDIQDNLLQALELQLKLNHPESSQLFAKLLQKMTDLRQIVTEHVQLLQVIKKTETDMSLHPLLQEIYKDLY

[3] = target: T2, Peroxisome proliferator-activated receptor alpha (Homo sapiens, UniProt Q07869); assay: Binding affinity to human PPARalpha expressed in COS-1 by scintillation proximity assay
T2 sequence (Q07869 whole entry): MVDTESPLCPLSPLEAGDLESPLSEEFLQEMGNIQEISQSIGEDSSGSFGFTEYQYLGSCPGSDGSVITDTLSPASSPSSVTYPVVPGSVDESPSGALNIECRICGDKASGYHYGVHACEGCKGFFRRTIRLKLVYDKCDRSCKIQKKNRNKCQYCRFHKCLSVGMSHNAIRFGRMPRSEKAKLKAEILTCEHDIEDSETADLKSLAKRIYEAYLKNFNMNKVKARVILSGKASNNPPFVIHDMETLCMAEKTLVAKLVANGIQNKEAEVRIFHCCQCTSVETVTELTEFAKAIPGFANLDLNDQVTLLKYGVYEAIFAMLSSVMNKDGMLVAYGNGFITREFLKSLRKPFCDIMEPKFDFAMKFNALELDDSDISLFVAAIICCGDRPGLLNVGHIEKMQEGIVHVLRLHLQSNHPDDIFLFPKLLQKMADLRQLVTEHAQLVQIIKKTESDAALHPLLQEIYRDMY
Method in brief: (§2)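 Scintillation proximity binding assay on PPAR receptors giving IC50; mean of three determinations.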

[4] = target: T1, Peroxisome proliferator-activated receptor gamma; assay: Partial agonist activity at human PPARgamma LBD assessed as activation of Src-1 by HTRF assay; format: functional
[5] = Half life in rat at 0.5 mg/kg, iv and 2 mg/kg, po by LC-MS/MS analysis; format: ADME, organism-based; details: in vivo; method in brief: as §1
Rattus norvegicus [6] = assay: Plasma clearance in rat at 0.5 mg/kg, iv and 2 mg/kg, po by LC-MS/MS analysis; format: ADME, organism-based; details: in vivo; method in brief: as §1
[7] = Drug uptake in db/db C57BLKS/J-m +/+ Leprdb mouse at 10 mg/kg, po qd for 10 days measured in day 11 by LC-MS/MS analysis; format: ADME, organism-based; design: dose 10 mg/kg, route oral; details: in vivo
Method in brief: (§3)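 Male db/db (C57BLKS/J-m +/+Leprdb) mice aged 12−13 weeks, seven per group, gavaged once daily with compound in 0.25% methylcellulose vehicle. Total compound exposure measured at study end: plasma acidified with 0.5 M formate buffer pH 3.0, protein precipitated with acetonitrile, quantified by LC−MS−MS against calibration curves in control plasma.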

[8] = target: T3, Peroxisome proliferator-activated receptor gamma (Homo sapiens) (UniProt P37231); assay: Agonist activity at human PPARgamma expressed in COS-1 cells co-expressing with Gal4 by transactivation assay relative to rosiglitazone; format: functional, cell-based
T3 sequence (whole entry): T1 sequence (P37231 whole entry)
Method in brief: (§4)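 GAL4-PPAR chimeric receptor transactivation in transiently co-transfected COS-1 cells with a GAL4-responsive reporter; potency as EC50 and maximum activation expressed relative to rosiglitazone; triplicate, mean reported.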

[9] = target: T1, Peroxisome proliferator-activated receptor gamma; assay: Partial agonist activity at human PPARgamma LBD assessed as activation of PGC1 by HTRF assay; format: functional
[10] = target: T1, Peroxisome proliferator-activated receptor gamma; assay: Partial agonist activity at human PPARgamma LBD assessed as activation of CBP1-453 by HTRF assay; format: functional
Mus musculus [11] = assay: Antidiabetic activity in db/db C57BLKS/J-m +/+ Leprdb mouse assessed as reduction of glucose level at 20 mg/kg, po qd for 10 days measured on 11 relative to control; format: functional; design: scale not given: the % may be the effect or the level left
Method in brief: (§5)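 Male db/db (C57BLKS/J-m +/+Leprdb) mice, 12−13 weeks old, seven per group, chow and water freely available; once-daily oral gavage in 0.25% methylcellulose vehicle for 11 days. Tail blood drawn just before next dose on days 0, 4, 7 and 11 for plasma glucose. Value is percent correction versus vehicle control; mean of n = 7; rosiglitazone 10 mpk positive control.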

[12] = target: T1, Peroxisome proliferator-activated receptor gamma; assay: Agonist activity at human PPARgamma expressed in COS-1 cells co-expressing with Gal4 by transactivation assay; format: functional, cell-based; method in brief: as §4
[13] = target: T4, Peroxisome proliferator-activated receptor delta (Homo sapiens, UniProt Q03181); assay: Binding affinity to PPARdelta by scintillation proximity assay; method in brief: as §2
T4 sequence (Q03181 whole entry): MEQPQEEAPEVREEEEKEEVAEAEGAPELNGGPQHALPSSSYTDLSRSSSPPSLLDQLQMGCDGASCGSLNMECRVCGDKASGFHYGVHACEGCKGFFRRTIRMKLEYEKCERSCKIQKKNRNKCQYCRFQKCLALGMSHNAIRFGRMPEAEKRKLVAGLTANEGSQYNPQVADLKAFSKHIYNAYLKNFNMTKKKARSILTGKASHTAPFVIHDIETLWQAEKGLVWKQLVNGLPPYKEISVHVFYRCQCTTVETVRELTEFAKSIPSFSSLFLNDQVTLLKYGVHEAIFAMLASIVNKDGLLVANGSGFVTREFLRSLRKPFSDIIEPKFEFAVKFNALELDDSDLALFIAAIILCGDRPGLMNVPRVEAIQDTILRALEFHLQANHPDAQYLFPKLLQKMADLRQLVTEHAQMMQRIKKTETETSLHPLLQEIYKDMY

[14] = target: T1, Peroxisome proliferator-activated receptor gamma; assay: Binding affinity to human PPARgamma by scintillation proximity assay; method in brief: as §2
[15] = Oral bioavailability in rat at 2 mg/kg by LC-MS/MS analysis; format: ADME, organism-based; details: in vivo; method in brief: as §1
Rattus norvegicus [16] = assay: Antidiabetic activity in obese insulin resistant Zucker fa/fa rat assessed as decrease in free fatty acids level in plasma at 1 to 100 mg/kg qd for 7 days; format: functional, organism-based
Method in brief: (§6)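 Obese insulin-resistant Zucker fa/fa rats (n = 8) dosed daily for 7 days with vehicle or compound. Tail-nick blood taken 1 day before dosing and 1 day after the seventh dose; plasma insulin by rat insulin RIA, free fatty acids and triglyceride by enzymatic kits per manufacturer instructions.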

COS-1 = assay: Binding affinity to human PPARgamma LBD Y473A mutant expressed in COS1 cells co-expressing GAL4 by scintillation proximity assay; format: cell-based
[17] = AUC in db/db C57BLKS/J-m +/+ Leprdb mouse at 10 mg/kg, po qd for 10 days measured on day 11; format: ADME, organism-based; design: dose 10 mg/kg, route oral; details: plasma; method in brief: as §3
Rattus norvegicus [18] = assay: Antidiabetic activity in obese insulin resistant Zucker fa/fa rat assessed as decrease in insulin level in plasma administered qd for 7 days
Rattus norvegicus [19] = assay: Antidiabetic activity in obese insulin resistant Zucker fa/fa rat assessed as decrease in insulin level in plasma at 1 to 100 mg/kg qd for 7 days; format: functional, organism-based; method in brief: as §6
[20] = target: T3, Peroxisome proliferator-activated receptor gamma (Homo sapiens); assay: Binding affinity to human wild type PPARgamma LBD expressed in COS1 cells co-expressing GAL4 by scintillation proximity assay; format: cell-based; details: COS-1
Mus musculus [21] = assay: Antidiabetic activity in db/db C57BLKS/J-m +/+ Leprdb mouse assessed as reduction of glucose level at 10 mg/kg, po qd for 10 days measured on 11 relative to control; format: functional; design: scale not given: the % may be the effect or the level left; method in brief: as §5
Rattus norvegicus [22] = assay: Antidiabetic activity in obese insulin resistant Zucker fa/fa rat assessed as decrease in triglyceride level in plasma at 1 to 100 mg/kg qd for 7 days; format: functional, organism-based; method in brief: as §6
Mus musculus [23] = assay: Toxicity in po dosed db/db C57BLKS/J-m +/+ Leprdb mouse assessed as increase in water content of epididymal fat pad administered qd for 10 days measured on day 11 by vaccum drying method; format: organism-based; details: in vivo, 240 h
Method in brief: (§7)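 Male db/db mice, seven per group, gavaged daily in 0.25% methylcellulose; after day 11 dosing epididymal fat pads excised, weighed, vacuum centrifugal-dried over 24 h, reweighed to give water content; mean of seven determinations.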

Mus musculus [24] = assay: Antidiabetic activity in db/db C57BLKS/J-m +/+ Leprdb mouse assessed as reduction of glucose level at 30 mg/kg, po qd for 10 days measured on 11 relative to control; format: functional; design: scale not given: the % may be the effect or the level left; method in brief: as §5
Mus musculus [25] = assay: Toxicity in db/db C57BLKS/J-m +/+ Leprdb mouse assessed as increase in water content of epididymal fat pad at 10 to 50 mg/kg, po qd for 10 days measured on day 11 by vaccum drying method; format: organism-based; design: dose 10-50 mg/kg, route oral; details: in vivo, 240 h; method in brief: as §7

SMILES	AUC/dose (Rattus norvegicus [1])	EC50 [2]	IC50 [3]	EC50 [4]	half-life [5]	clearance (Rattus norvegicus [6])	AUC at 240 h [7]	Emax [8]	EC50 [9]	EC50 [10]	EC50 [12]	IC50 [13]	IC50 [14]	bioavailability [15]	Activity (COS-1)	Activity [20]	Activity (Mus musculus [21])	further results
COc1ccc2c(-n3c(=O)n(Cc4cc([C@@]5(C)OC(=O)NC5=O)ccc4Cl)c4ccccc43)noc2c1	0.8 µM·kg·h/mg	1820 nM	> 50000 nM	> 50000 nM	3.8 h	29.7 mL/min/kg	104 µM·h	26%	2 nM	> 50000 nM	9.1 nM	> 50000 nM	9.9 nM	49%	–	–	–	Activity (Mus musculus [11]): 29%
CN(CCOc1ccc(CC2SC(=O)NC2=O)cc1)c1ccccn1 (stereo not drawn) [ROSIGLITAZONE]	–	–	–	–	–	–	–	–	–	–	–	–	–	–	inactive	Active	60%	Activity (Rattus norvegicus [16]): Active; AUC at 240 h [17]: 220 µM·h; ED50 (Rattus norvegicus [18]): 312 µM·h; Activity (Rattus norvegicus [19]): Active; Activity (Rattus norvegicus [22]): Active; Activity (Mus musculus [23]): Dose-dependent effect
C[C@]1(c2cccc(Cn3c(=O)n(-c4noc5cc(Cl)ccc45)c4ccccc43)c2)OC(=O)NC1=O	–	–	–	–	–	–	–	101%	–	–	–	–	–	–	Active	Active	84%	–
COc1ccc2c(-n3c(=O)n(Cc4ccc(Cl)c(O[C@H](C)C(=O)O)c4)c4ccccc43)noc2c1	1.5 µM·kg·h/mg	3 nM	> 50000 nM	> 50000 nM	5 h	11.4 mL/min/kg	576 µM·h	31%	2 nM	> 50000 nM	28.1 nM	> 50000 nM	6.9 nM	48%	–	–	–	Activity (Mus musculus [24]): 39%
C[C@]1(c2cccc(Cn3c(=O)n(-c4noc5cc(Cl)ccc45)c4ccccc43)c2)OC(O)=NC1=O	1.9 µM·kg·h/mg	–	> 50000 nM	–	3 h	26.5 mL/min/kg	1160 µM·h	–	–	–	102 nM	> 50000 nM	49.1 nM	117%	–	–	–	Activity (Mus musculus [25]): Non-toxic
